Read-outs that look alike come from different tables or passages of the source.

The test system of assay [1] is SK-OV-3 (human ovarian cancer cells). In words: MTT antiproliferative assay, SK-OV-3. The settings on record: read-out: IC50 SKOV-3. The class given is cell-based. In outline:
(§1)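 MTT assay on HepG2, SK-OV-3, NCI-H460, BEL-7404 and normal HL-7702 cells, with 5-fluorouracil and cisplatin run alongside as positive controls.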
In general terms: Formazan colour is commonly taken as a measure of viable cells.

Assay [2] concerns HL-7702 (human liver normal cells). Nature of the assay: MTT cytotoxicity assay, HL-7702 normal cells. The assay is classed as cell-based. Conditions: L02, 48 h, read-out: IC50 HL-7702. In a few lines: as §1
The test system of assay [3] is HepG2 (human liver cancer cells). In words: MTT antiproliferative assay, HepG2. The settings on record: read-out: IC50 HepG2. The assay is classed as cell-based. In outline: as §1
Assay [4] relates to NCI-H460 (human large cell lung cancer cells). Nature of the assay: MTT antiproliferative assay, NCI-H460. The class given is cell-based. Conditions: read-out: IC50 NCI-H460. In a few lines: as §1
Assay [5] has as its system BEL-7404 (human liver cancer cells). In words: MTT antiproliferative assay, BEL-7404. The class given is cell-based. The settings on record: read-out: IC50 BEL-7404, 48 h, mean ± SD of three experiments. In outline:
as §1

In a further assay the test system is HepG2 xenograft. Nature of the assay: In vivo antitumor activity, HepG2 xenograft model. Also noted: species or system SPF BALB/c nude mice. In outline:
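HepG2 xenografts in SPF BALB/c nude mice, randomised into vehicle, low-dose (10 mg kg−1), high-dose (20 mg kg−1) and paclitaxel (5 mg kg−1) groups. All were injected in 5% DMSO/saline (v/v). Tumours were measured twice weekly in two dimensions to give volume, mean ± SD, n = 6. The relative tumour increment rate (T/C, %) was taken at day 41.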

Setting [6] is: MTT, 48 h, mean ± SD of three experiments.

Turning to `O=c1[nH]cc(F)c(=O)[nH]1` [5-FU, 5-fluorouracil], the IC50 – broadly, the point on the concentration scale where inhibition reaches its midpoint – in assay [1] (Homo sapiens, SK-OV-3, 48 h) worked out at 26.3 ± 0.57 µM; in assay [2], 58.7 ± 2.31 µM; in assay [3] (Homo sapiens, HepG2, 48 h), 32 ± 0.56 µM; in assay [4] (Homo sapiens, NCI-H460, 48 h), 45.4 ± 0.94 µM.

Consider `N.N.[Cl][Pt][Cl]` [Cisplatin, cisplatin], for which the IC50 came out at 15.6 ± 1.7 µM in assay [1] (setting [6]), 10.1 ± 0.71 µM in assay [3] (setting [6]), 20.4 ± 0.5 µM in assay [4] (setting [6]) and 14.7 ± 0.66 µM in assay [5].

Regarding `CC(=O)O[C@H]1C(=O)[C@@]2(C)[C@H]([C@H](OC(=O)c3ccccc3)[C@]3(O)C[C@H](OC(=O)[C@H](O)[C@@H](NC(=O)c4ccccc4)c4ccccc4)C(C)=C1C3(C)C)[C@]1(OC(C)=O)CO[C@@H]1C[C@@H]2O` [Paclitaxel, paclitaxel], the “T/C value (relative tumor increment rate)” value in the assay on HepG2 xenograft (5 mg kg^−1 dose) came out at 19.0%. Also, in the assay on HepG2 xenograft (3a1 10 and 20 mg kg^−1, paclitaxel 5 mg kg^−1, compared with control), the “effect on tumour volume in mice” value was “significantly inhibited the increase in the tumour volume”.
